Results from ChEMBL document CHEMBL1129303, “Potent human immunodeficiency virus type 1 protease inhibitors that utilize noncoded D-amino acids as P2/P3 ligands” (J Med Chem, 1996).
Several values for one entry are separate records, joined by “and”; a condition that tells them apart may be missing. Equal entries are not always repeated.

How the values were obtained:
[1] = target: Human immunodeficiency virus type 1 protease (Human immunodeficiency virus 1, UniProt Q72874); assay: Inhibitory activity against HIV-1 protease
CCRF-CEM [2] = assay: Antiviral activity against CEM cells; assay type: functional, cell-based; conditions: Homo sapiens
MT2 = assay: Antiviral activity against MT-2 cells; assay type: functional, cell-based; conditions: Homo sapiens
[3] = Maximum plasma concentration in rat upon oral administration of 40 mg/kg; assay type: ADME, organism-based; set-up: dose 40 mg/kg, route oral
Outline: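 Fasted (16-18 h) Harlan Sprague-Dawley rats, jugular cannula implanted ≥48 h earlier, gavaged 40 mg/kg in acacia/Tween emulsion, n=2. Plasma from 0-4 h blood draws diluted 1:49 and assayed by HIV protease cleavage of FITC-labelled peptide (5 h, 37 °C, MES pH 5.5) with HPLC quantitation. Inhibitory activity read against a standard curve of parent compound; Cmax is the peak.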

CCRF-CEM [4] = assay: In vitro inhibitory activity against replication of HIV type-1 virus in CEM cells; assay type: functional, cell-based; conditions: Homo sapiens

Compound	IC50 [1]	IC50 (CCRF-CEM [2]) [nM]	IC50 (MT2) [nM]	Cmax [3] [ng/mL]	IC50 (CCRF-CEM [4]) [nM]
CC(C)(C)NC(=O)c1ccccc1C[C@@H](O)[C@H](Cc1ccccc1)NC(=O)[C@H](CSc1ccc2ccccc2n1)NS(C)(=O)=O	60 nM	5400	6440		
CC(C)(C)NC(=O)c1ccccc1C[C@@H](O)[C@H](Cc1ccccc1)NC(=O)[C@H](CSc1ccccc1)NS(C)(=O)=O	44 nM	4370	2750		
CC(C)(C)NC(=O)c1ccccc1C[C@@H](O)[C@H](Cc1ccccc1)NC(=O)[C@@H](N)CC(=O)OCc1ccccc1	> 1000 nM				
CC(=O)N[C@@H](CSc1ccccc1)C(=O)N[C@@H](Cc1ccccc1)[C@H](O)Cc1ccccc1C(=O)NC(C)(C)C	220 nM	5400	11300		
CC(C)(C)NC(=O)c1ccccc1C[C@@H](O)[C@H](Cc1ccccc1)NC(=O)[C@H](CSc1ccc2ccccc2c1)NS(C)(=O)=O	1.8 nM	530	800		
CC(C)(C)NC(=O)c1ccccc1C[C@@H](O)[C@H](Cc1ccccc1)NC(=O)[C@H](C[S+]([O-])c1cccc2ccccc12)NS(C)(=O)=O (stereo partly drawn)	0.45 nM	< 0.5	6	< 250	0.8
CC(C)(C)NC(=O)c1ccccc1C[C@@H](O)[C@H](Cc1ccccc1)NC(=O)[C@H](C[S+]([O-])c1ccccc1)NS(C)(=O)=O (stereo partly drawn)	1.9 nM	100	500		
CCCC(=O)N[C@@H](CC(=O)OCc1ccccc1)C(=O)N[C@@H](Cc1ccccc1)[C@H](O)Cc1ccccc1C(=O)NC(C)(C)C	323 nM	8700	24200		
CC(C)(C)NC(=O)c1ccccc1C[C@@H](O)[C@H](Cc1ccccc1)NC(=O)[C@H](CS(=O)(=O)c1cccc2ccccc12)NS(C)(=O)=O	0.44 nM	< 0.5	8.8		49
COc1ccc(SC[C@H](NS(C)(=O)=O)C(=O)N[C@@H](Cc2ccccc2)[C@H](O)Cc2ccccc2C(=O)NC(C)(C)C)cc1	16 nM	1800	1910		
CC(C)(C)NC(=O)c1ccccc1C[C@@H](O)[C@H](Cc1ccccc1)NC(=O)[C@H](C[S+]([O-])c1ccc(F)cc1)NS(C)(=O)=O (stereo partly drawn)	0.38 nM	165	900	2200	
CC(C)(C)NC(=O)c1ccccc1C[C@@H](O)[C@H](Cc1ccccc1)NC(=O)[C@H](CSc1ccccn1)NS(C)(=O)=O	910 nM				
CC(C)(C)NC(=O)c1ccccc1C[C@@H](O)[C@H](Cc1ccccc1)NC(=O)[C@H](CSc1ccc(F)cc1)NS(C)(=O)=O	4.4 nM	2130	2880		
CC(C)(C)NC(=O)c1ccccc1C[C@@H](O)[C@H](Cc1ccccc1)NC(=O)[C@H](CS(=O)(=O)c1ccc2ccccc2n1)NS(C)(=O)=O	0.3 nM	< 0.5	5	< 100	12
COc1ccc(S(=O)(=O)C[C@H](NS(C)(=O)=O)C(=O)N[C@@H](Cc2ccccc2)[C@H](O)Cc2ccccc2C(=O)NC(C)(C)C)cc1	2.4 nM	54	150	< 300	107
CCC(=O)N[C@@H](CC(=O)OCc1ccccc1)C(=O)N[C@@H](Cc1ccccc1)[C@H](O)Cc1ccccc1C(=O)NC(C)(C)C	73 nM	5200	9880		
CC(C)(C)NC(=O)c1ccccc1C[C@@H](O)[C@H](Cc1ccccc1)NC(=O)[C@H](CS(=O)(=O)c1ccccc1)NS(C)(=O)=O	5.7 nM	72	176	< 300	83
CC(=O)N[C@@H](C[S+]([O-])c1ccc2ccccc2n1)C(=O)N[C@@H](Cc1ccccc1)[C@H](O)Cc1ccccc1C(=O)NC(C)(C)C (stereo partly drawn)	0.25 nM	72	180		

Compound	IC50 [1]	IC50 (CCRF-CEM [2]) [nM]	IC50 (MT2) [nM]	Cmax [3] [ng/mL]	IC50 (CCRF-CEM [4]) [nM]
CC(C)(C)NC(=O)c1ccccc1C[C@@H](O)[C@H](Cc1ccccc1)NC(=O)[C@H](C[S+]([O-])c1ccc2ccccc2c1)NS(C)(=O)=O (stereo partly drawn)	3.5 nM	< 0.5	4.3	330	6.7
CC(C)(C)NC(=O)c1ccccc1C[C@@H](O)[C@H](Cc1ccccc1)NC(=O)[C@H](CS(=O)(=O)Cc1ccccc1)NS(C)(=O)=O	19.4 nM	800	730		
CC(C)(C)NC(=O)c1ccccc1C[C@@H](O)[C@H](Cc1ccccc1)NC(=O)[C@H](CS(=O)(=O)c1ccccn1)NS(C)(=O)=O	22 nM				
CC(C)(C)NC(=O)c1ccccc1C[C@@H](O)[C@H](Cc1ccccc1)NC(=O)[C@H](C[S+]([O-])c1ccccn1)NS(C)(=O)=O (stereo partly drawn)	19.3 nM and 7.9 nM	330	770	< 200	474
CC(C)(C)NC(=O)c1ccccc1C[C@@H](O)[C@H](Cc1ccccc1)NC(=O)[C@H](CS(=O)(=O)c1ccc(Cl)cc1)NS(C)(=O)=O	0.34 nM	138	24	< 300	16
CC(C)(C)NC(=O)c1ccccc1C[C@@H](O)[C@H](Cc1ccccc1)NC(=O)[C@H](CS(=O)(=O)c1ccc(C(F)(F)F)cc1)NS(C)(=O)=O	2 nM	204	450	< 300	646
CC(=O)N[C@@H](CS(=O)(=O)c1ccc2ccccc2n1)C(=O)N[C@@H](Cc1ccccc1)[C@H](O)Cc1ccccc1C(=O)NC(C)(C)C	0.28 nM				59
CC(C)(C)NC(=O)c1ccccc1C[C@@H](O)[C@H](Cc1ccccc1)NC(=O)C(CS(=O)(=O)c1ccc2ccccc2n1)NS(C)(=O)=O (stereo partly drawn)	2.8 nM	2060	3030		5780
Cn1nnnc1SC[C@H](NS(C)(=O)=O)C(=O)N[C@@H](Cc1ccccc1)[C@H](O)Cc1ccccc1C(=O)NC(C)(C)C	17.5 nM	6680	9260		
CC(=O)N[C@@H](CS(=O)(=O)c1ccccc1)C(=O)N[C@@H](Cc1ccccc1)[C@H](O)Cc1ccccc1C(=O)NC(C)(C)C	20 nM	815	820		
CC(=O)N[C@@H](CSc1ccc2ccccc2n1)C(=O)N[C@@H](Cc1ccccc1)[C@H](O)Cc1ccccc1C(=O)NC(C)(C)C	14.7 nM				
CC(=O)N[C@@H](CS(=O)(=O)c1ccc2ccccc2c1)C(=O)N[C@@H](Cc1ccccc1)[C@H](O)Cc1ccccc1C(=O)NC(C)(C)C	0.32 nM	11	31	< 100	
CC(C)(C)NC(=O)c1ccccc1C[C@@H](O)[C@H](Cc1ccccc1)NC(=O)[C@H](CSc1ccc(C(F)(F)F)cc1)NS(C)(=O)=O	170 nM	2930	5910		
CC(C)(C)NC(=O)c1ccccc1C[C@@H](O)[C@H](Cc1ccccc1)NC(=O)[C@H](CS(=O)(=O)c1ccc(F)cc1)NS(C)(=O)=O	0.77 nM	59	440	< 300	32
Cn1nnnc1[S+]([O-])C[C@H](NS(C)(=O)=O)C(=O)N[C@@H](Cc1ccccc1)[C@H](O)Cc1ccccc1C(=O)NC(C)(C)C (stereo partly drawn)	2.1 nM			490	5010
CC(C)(C)NC(=O)c1ccccc1C[C@@H](O)[C@H](Cc1ccccc1)NC(=O)[C@H](CSc1cccc2ccccc12)NS(C)(=O)=O	1.2 nM	270	760		323
CC(C)(C)NC(=O)c1ccccc1C[C@@H](O)[C@H](Cc1ccccc1)NC(=O)[C@H](C[S+]([O-])c1ccc(C(F)(F)F)cc1)NS(C)(=O)=O (stereo partly drawn)	2.3 nM	53	116	< 200	
CC(C)(C)NC(=O)c1ccccc1C[C@@H](O)[C@H](Cc1ccccc1)NC(=O)[C@H](CSCc1ccccc1)NS(C)(=O)=O	14.7 nM	1650	926		
